This is an account of results in ChEMBL document CHEMBL4706565, “Anti-glioma effects of 2-aminothiophene-3-carboxamide derivatives, ANO1 channel blockers” (Eur J Med Chem, 2020).

One may read the inhibition as how much of the control response was suppressed. For orientation: IC50 means the concentration needed to halve the response being measured.

In assay [1] the target is T1, Anoctamin-1 (Mus musculus) (UniProt Q8BHY3).
T1 sequence (whole entry): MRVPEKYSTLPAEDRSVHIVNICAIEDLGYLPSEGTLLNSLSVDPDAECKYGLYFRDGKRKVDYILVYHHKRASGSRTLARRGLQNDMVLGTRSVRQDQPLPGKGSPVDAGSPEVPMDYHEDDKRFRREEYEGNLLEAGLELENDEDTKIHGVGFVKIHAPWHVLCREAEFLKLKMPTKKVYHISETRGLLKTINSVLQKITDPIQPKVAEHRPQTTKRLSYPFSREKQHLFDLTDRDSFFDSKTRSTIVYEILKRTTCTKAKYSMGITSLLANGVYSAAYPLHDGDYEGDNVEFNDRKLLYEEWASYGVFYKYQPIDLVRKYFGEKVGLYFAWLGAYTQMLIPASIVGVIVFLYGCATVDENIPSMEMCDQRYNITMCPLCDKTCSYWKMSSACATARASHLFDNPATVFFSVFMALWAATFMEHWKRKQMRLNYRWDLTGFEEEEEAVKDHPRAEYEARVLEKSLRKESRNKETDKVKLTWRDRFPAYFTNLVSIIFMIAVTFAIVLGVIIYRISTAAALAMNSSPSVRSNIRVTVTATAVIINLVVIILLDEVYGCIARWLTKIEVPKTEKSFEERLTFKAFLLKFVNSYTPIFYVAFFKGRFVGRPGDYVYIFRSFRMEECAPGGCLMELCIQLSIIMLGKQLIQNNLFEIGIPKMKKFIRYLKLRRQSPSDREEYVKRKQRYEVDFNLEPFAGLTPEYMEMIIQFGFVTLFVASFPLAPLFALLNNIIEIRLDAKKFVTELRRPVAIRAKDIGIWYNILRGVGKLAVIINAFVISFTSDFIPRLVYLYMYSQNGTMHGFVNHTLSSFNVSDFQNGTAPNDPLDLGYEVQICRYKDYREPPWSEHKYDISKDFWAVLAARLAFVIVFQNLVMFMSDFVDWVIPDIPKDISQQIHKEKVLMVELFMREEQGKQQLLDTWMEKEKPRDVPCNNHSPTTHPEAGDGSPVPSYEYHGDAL
Kind of assay: Inhibition of GFP-fused mouse ANO1 channel expressed in HEK293A cells assessed as inhibition of current amplitude at 10 uM at membrane potential of +80 mV by patch clamp electrophysiology assay. In kind it is cell-based. The settings on record: HEK293-A. Put shortly:
(§1)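 Whole-cell recording at room temperature in HEK293A cells transfected with GFP-mANO1, GFP-mANO2 or GFP-mTTYH1. 1 s ramps from +80 to -80 mV, holding potential -10 mV. For ANO1/ANO2: pipette CsCl 146 mM with Ca-EGTA-NMDG, pH 7.3; bath NaCl-based, pH 7.3. For TTYH1: Tris-aspartate pipette (pH 7.2) and Tris-HCl bath (pH 7.4), with […] and BaCl2 added to block K+ channels, and hypotonic (220 mOsm/kg) bath. Washout recordings assessed reversibility.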
In general terms: The patch-clamp technique gives a direct electrical read-out from membranes.

Assay [2] concerns the target T2, Anoctamin-2 (Mus musculus, UniProt Q8CFW1).
T2 sequence (Q8CFW1 whole entry): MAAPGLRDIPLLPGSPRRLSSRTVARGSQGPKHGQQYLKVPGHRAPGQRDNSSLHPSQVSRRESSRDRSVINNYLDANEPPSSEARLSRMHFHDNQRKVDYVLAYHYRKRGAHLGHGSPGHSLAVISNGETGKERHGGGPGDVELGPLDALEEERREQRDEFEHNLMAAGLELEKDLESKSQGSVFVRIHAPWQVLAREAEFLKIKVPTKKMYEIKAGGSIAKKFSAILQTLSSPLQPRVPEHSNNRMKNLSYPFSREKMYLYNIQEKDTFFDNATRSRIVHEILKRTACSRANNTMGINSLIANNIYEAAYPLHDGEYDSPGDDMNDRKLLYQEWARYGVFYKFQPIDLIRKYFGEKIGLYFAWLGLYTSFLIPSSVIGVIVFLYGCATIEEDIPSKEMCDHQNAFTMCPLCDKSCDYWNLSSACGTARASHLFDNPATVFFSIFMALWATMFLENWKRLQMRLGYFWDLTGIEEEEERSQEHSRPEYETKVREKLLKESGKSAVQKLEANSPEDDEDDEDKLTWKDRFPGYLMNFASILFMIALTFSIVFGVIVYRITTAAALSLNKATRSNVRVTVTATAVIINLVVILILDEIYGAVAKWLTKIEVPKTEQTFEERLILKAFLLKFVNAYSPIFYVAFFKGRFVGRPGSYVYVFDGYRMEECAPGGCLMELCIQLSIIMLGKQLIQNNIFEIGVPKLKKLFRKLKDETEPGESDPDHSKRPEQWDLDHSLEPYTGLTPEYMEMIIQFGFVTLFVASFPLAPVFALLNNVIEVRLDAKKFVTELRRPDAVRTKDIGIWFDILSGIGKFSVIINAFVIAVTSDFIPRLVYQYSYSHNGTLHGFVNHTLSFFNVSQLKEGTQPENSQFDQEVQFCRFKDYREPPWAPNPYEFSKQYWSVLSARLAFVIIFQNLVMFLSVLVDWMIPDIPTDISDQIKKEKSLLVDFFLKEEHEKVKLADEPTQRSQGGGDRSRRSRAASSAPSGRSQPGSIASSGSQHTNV
Kind of assay: Inhibition of GFP-fused mouse ANO2 channel expressed in HEK293A cells assessed as inhibition of channel current amplitude at membrane potential of +80 mV by patch clamp electrophysiology assay. In kind it is cell-based, HEK293-A. Put shortly: as §1

As for `NC(=O)c1c(NC(=S)NC(=O)c2ccc(Cl)cc2)sc2c1CCC2`, the inhibition in assay [1] was determined as 57.6%. Further, the IC50 in assay [2] stood at 7.43 µM.
Turning to `CC(C)(C)C(=O)Nc1sc2c(c1C(N)=O)CCC(C(C)(C)C)C2` (centres undefined), the inhibition in assay [1] amounted to 50.6%. For the same compound, the IC50 in assay [2] came to 15.4 µM.
